Results: ChEMBL document CHEMBL1132592, “Synthesis of novel 2-benzothiopyran and 3-benzothiepin derivatives and their stimulatory effect on bone formation” (J Med Chem, 1999)

Assays:
[1] = molecular target: T1, Alkaline phosphatase, tissue-nonspecific isozyme (Mus musculus) (UniProt P09242); test: Alkaline phosphatase stimulatory activity of 10E-6 M compound in culture of MC3T3-E1 in presence of 3 ng/mL of BMP
T1 sequence (whole entry): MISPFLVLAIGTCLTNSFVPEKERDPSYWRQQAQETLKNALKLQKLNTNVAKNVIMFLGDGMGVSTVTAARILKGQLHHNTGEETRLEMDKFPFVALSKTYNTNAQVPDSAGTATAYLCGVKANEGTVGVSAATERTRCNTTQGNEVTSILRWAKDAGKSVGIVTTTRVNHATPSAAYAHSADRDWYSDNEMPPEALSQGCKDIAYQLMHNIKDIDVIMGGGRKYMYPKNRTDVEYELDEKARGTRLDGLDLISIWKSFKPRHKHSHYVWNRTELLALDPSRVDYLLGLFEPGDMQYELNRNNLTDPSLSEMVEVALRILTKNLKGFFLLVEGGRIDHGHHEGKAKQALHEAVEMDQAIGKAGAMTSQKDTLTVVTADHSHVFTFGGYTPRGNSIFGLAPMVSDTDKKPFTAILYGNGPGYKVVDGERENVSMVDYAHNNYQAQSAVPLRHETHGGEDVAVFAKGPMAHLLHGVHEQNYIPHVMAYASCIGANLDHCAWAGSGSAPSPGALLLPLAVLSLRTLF
Procedure, shortened: (§1)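 Mouse osteoblastic MC3T3-E1 cells, 3000 cells/well, grown 3 days in α-MEM with 10% FBS, then switched to α-MEM with 1% FBS plus compound, with or without recombinant Xenopus BMP-4/7 heterodimer (3 ng/mL), for 3 more days. ALP in lysate supernatant read as absorbance at 405 nm; mean ± SE, n = 6; Dunnett's test vs matching control.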

[2] = molecular target: T2, Alkaline phosphatase, tissue-nonspecific isozyme (Rattus norvegicus) (UniProt P08289); test: Effect on alkaline phosphatase activity compared to control in culture of rat bone marrow stromal cells, 10E-5 M concentration; type: tissue-based
T2 sequence (whole entry): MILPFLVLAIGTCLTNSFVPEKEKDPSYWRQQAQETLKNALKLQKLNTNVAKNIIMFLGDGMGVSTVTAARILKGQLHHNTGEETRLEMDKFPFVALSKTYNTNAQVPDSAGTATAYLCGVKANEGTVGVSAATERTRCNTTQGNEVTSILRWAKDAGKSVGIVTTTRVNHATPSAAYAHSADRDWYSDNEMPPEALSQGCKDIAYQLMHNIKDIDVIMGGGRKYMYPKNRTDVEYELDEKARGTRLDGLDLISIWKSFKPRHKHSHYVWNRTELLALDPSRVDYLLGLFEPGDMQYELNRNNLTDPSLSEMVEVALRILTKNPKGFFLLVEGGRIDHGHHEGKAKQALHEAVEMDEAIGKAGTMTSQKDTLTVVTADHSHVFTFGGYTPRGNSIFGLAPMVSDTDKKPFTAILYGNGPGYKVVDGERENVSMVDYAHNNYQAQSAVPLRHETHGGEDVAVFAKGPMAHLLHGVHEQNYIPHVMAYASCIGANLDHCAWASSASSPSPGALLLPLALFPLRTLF
Procedure, shortened: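 Rat femoral marrow stromal cells subcultured at 4 × 10^4 cells/well in α-MEM with 15% FBS, ascorbate, 10 mM β-glycerophosphate and 10^-7 M dexamethasone. Compound added day 1 to day 10-14, medium refreshed every other day. Lysate ALP (Lowry method) given as fold of control; n = 5–10; Student's t-test.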

[3] = molecular target: T2, Alkaline phosphatase, tissue-nonspecific isozyme (Rattus norvegicus); test: Effect of 10E-5 M compound on alkaline phosphatase activity in culture of rat bone marrow stromal cells; type: tissue-based
Procedure, shortened: (§2)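 Femoral marrow stromal cells from 7-week-old male Sprague-Dawley rats. Primary culture 1 week in α-MEM (10 mM HEPES pH 7.0, 15% FBS, 2 mM glutamine, 50 μg/mL ascorbate, 10 mM β-glycerophosphate, 10^-7 M dexamethasone), 37 °C, 5% CO2. Subcultured at 4 × 10^4 cells/well; compound (10 mM stock in EtOH-DMSO 1:1 or DMF) from day 1 to day 10-14, medium changed every other day. Lysate ALP (Lowry method) in nmol/min/well; mean ± SE, n = 5–10.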

[4] = molecular target: T1, Alkaline phosphatase, tissue-nonspecific isozyme (Mus musculus); test: Alkaline phosphatase stimulatory activity of 10E-5 M compound in culture of MC3T3-E1 in presence of 3 ng/mL of BMP; procedure, shortened: as §1
[5] = molecular target: T1, Alkaline phosphatase, tissue-nonspecific isozyme (Mus musculus); test: Alkaline phosphatase stimulatory activity of 10E-6 M compound in culture of MC3T3-E1 in absence of BMP; procedure, shortened: as §1
[6] = molecular target: T1, Alkaline phosphatase, tissue-nonspecific isozyme (Mus musculus); test: Alkaline phosphatase stimulatory activity of 10E-5 M compound in culture of MC3T3-E1 in absence of BMP; procedure, shortened: as §1
[7] = molecular target: T2, Alkaline phosphatase, tissue-nonspecific isozyme (Rattus norvegicus); test: Effect of 10E-7 M compound on alkaline phosphatase activity in culture of rat bone marrow stromal cells; procedure, shortened: as §2
[8] = molecular target: T2, Alkaline phosphatase, tissue-nonspecific isozyme (Rattus norvegicus); test: Effect of 10E-6 M compound on alkaline phosphatase activity in culture of rat bone marrow stromal cells; procedure, shortened: as §2

ALP activity [1]: 0.191
ALP activity [2]: 5.5
ALP activity [3]: 1640
ALP activity [4]: 0.284
ALP activity [5]: 0.154
ALP activity [6]: 0.195
ALP activity [7]: 192
ALP activity [8]: 682
SMILES: CCOP(=O)(Cc1ccc(NC(=O)[C@H]2Cc3cc4c(cc3C(=O)[C@H](C)S2)OCO4)cc1)OCC
